ChEMBL document CHEMBL1140788, “Development of CXCR3 antagonists. Part 3: Tropenyl and homotropenyl-piperidine urea derivatives” (Bioorg Med Chem Lett, 2008)
Values after ≈ are worked out from the molar mass of the structure shown. Active and inactive are the calls of the source. The rule behind the calls is not given here.

Legend:
[1] = molecular target: T1, C-X-C chemokine receptor type 3 (Homo sapiens, UniProt P49682); test: Antagonist activity at human CXCR3 by [35S]GTP-gamma-S binding assay; type: functional
T1 sequence (P49682 whole entry): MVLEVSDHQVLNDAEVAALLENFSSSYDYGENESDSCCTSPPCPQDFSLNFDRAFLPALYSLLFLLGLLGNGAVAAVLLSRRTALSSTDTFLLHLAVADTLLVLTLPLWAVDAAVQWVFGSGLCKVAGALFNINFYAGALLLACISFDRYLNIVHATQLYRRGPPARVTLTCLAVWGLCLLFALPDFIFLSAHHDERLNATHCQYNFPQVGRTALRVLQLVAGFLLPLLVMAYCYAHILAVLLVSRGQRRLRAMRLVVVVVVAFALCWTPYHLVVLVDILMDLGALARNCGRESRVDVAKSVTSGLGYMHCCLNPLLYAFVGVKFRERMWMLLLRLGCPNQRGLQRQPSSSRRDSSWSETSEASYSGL

[2] = molecular target: T2, C-X-C chemokine receptor type 3 (Mus musculus, UniProt O88410); test: Antagonist activity at mouse CXCR3; type: functional
T2 sequence (O88410 whole entry): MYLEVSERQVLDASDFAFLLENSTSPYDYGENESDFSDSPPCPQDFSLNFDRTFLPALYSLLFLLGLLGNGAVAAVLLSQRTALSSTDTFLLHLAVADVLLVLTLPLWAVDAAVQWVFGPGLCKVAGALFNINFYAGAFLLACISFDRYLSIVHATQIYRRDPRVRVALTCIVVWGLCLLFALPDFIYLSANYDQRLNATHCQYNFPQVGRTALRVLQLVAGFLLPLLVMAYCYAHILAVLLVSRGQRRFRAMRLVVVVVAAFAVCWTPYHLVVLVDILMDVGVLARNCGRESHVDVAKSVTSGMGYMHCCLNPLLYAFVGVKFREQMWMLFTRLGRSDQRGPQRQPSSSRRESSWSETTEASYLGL

[3] = Distribution coefficient, log D at pH 7.4; type: physicochemical; conditions: octanol/water
How it was run: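 Octanol–water partition at pH 7.4.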

[4] = Intrinsic clearance in human liver microsomes at 0.5 uM; type: ADME, Microsome
Homo sapiens = species: Homo sapiens; test: Protein binding to human plasma; conditions: read-out: PPB
[5] = Solubility at pH 6.5 buffer; type: physicochemical
[6] = Oral bioavailability in BALB/c mouse at 30 mg/kg; type: ADME, organism-based; conditions: in vivo
How it was run: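 Balb/c mice given 30 mg/kg orally; plasma concentrations followed over time, sampled from 0 to 16 h post dose.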

[7] = Half life in mouse; type: ADME, organism-based; conditions: in vivo
Mus musculus [8] = test: Ex vivo inhibition of CXCL11-induced mouse CXCR3 receptor internalization in mouse T cells at 30 mg/kg, po after 4 hrs; type: functional, organism-based; set-up: dose 30 mg/kg; conditions: T-cell
How it was run: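 Mice dosed orally at 30 mg/kg; plasma collected at timepoints post dose and incubated with activated murine T cells, then 3 nM CXCL11 (A75) for 60 min at 37 °C; agonist removed, surface CXCR3 measured by flow cytometry.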

Mus musculus [9] = species: Mus musculus; test: In vitro inhibition of CXCL11-induced mouse CXCR3 receptor internalization in mouse T cells in presence of 90% naive mouse plasma; conditions: T-cell, read-out: pA2 (converted)
Cytochrome P450 2D6 = Cytochrome P450 2D6 (Homo sapiens, UniProt P10635); test: Inhibition of CYP2D6; type: ADME
[10] = molecular target: T3, Muscarinic acetylcholine receptor M2 (Homo sapiens, UniProt P08172); test: Inhibition of muscarinic M2 receptor
T3 sequence (P08172 whole entry): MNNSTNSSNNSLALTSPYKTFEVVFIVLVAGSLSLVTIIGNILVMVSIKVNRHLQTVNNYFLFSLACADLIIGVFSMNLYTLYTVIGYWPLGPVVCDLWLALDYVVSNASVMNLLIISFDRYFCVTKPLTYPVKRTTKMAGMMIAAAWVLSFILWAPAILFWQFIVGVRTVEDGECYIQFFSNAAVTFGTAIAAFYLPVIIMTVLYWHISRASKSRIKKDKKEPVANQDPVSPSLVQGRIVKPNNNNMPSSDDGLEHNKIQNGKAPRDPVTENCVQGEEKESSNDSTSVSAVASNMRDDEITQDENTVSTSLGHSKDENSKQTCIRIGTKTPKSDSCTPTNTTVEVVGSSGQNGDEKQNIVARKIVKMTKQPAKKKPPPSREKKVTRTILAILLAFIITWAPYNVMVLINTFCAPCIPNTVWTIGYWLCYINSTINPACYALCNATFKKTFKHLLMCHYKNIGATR

Mus musculus [11] = test: Ex vivo inhibition of CXCL11-induced mouse CXCR3 receptor internalization in mouse T cells at 30 mg/kg, po after 10 hrs; type: functional, organism-based; set-up: dose 30 mg/kg; conditions: T-cell
How it was run: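 Mice were dosed orally at 30 mg/kg, and plasma was taken at each timepoint after dosing. Activated murine T cells were incubated with that plasma, then stimulated with 3 nM CXCL11 (A75) for 60 min at 37 °C. Agonist was removed and surface CXCR3 was measured by flow cytometry.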

[12] = molecular target: T4, 5-hydroxytryptamine receptor 1A (Homo sapiens, UniProt P08908); test: Inhibition of 5HT1A receptor
T4 sequence (P08908 whole entry): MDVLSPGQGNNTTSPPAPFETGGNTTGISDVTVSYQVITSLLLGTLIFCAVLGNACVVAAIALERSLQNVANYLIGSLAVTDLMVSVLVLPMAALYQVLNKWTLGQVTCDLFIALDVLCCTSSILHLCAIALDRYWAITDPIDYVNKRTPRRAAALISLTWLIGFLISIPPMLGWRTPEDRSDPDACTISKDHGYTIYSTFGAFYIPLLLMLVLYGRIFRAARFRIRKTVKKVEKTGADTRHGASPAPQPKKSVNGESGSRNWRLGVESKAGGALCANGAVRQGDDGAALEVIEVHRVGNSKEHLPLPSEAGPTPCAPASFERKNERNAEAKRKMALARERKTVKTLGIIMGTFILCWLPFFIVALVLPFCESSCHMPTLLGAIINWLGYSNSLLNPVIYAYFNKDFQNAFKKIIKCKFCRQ

[13] = molecular target: T5, Muscarinic acetylcholine receptor M1 (Homo sapiens, UniProt P11229); test: Inhibition of muscarinic M1 receptor
T5 sequence (P11229 whole entry): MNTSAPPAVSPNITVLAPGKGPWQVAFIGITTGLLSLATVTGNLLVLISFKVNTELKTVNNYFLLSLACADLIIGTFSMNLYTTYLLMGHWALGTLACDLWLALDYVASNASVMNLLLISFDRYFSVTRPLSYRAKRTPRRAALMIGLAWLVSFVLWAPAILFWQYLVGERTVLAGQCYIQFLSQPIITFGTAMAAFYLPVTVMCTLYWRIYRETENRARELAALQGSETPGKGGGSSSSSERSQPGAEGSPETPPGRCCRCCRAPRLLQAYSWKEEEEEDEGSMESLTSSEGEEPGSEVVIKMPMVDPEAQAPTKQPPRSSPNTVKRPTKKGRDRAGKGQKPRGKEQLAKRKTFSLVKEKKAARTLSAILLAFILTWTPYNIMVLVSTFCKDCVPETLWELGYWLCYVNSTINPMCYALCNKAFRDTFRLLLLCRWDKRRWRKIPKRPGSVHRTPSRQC

[14] = molecular target: 5-hydroxytryptamine receptor 5A (Homo sapiens, UniProt P47898); test: Inhibition of 5HT5A receptor
[15] = molecular target: Muscarinic acetylcholine receptor M3 (Homo sapiens, UniProt P20309); test: Inhibition of muscarinic M3 receptor
[16] = Inhibition of sodium channel

Chain of Cytochrome P450 2D6 (P10635 whole entry): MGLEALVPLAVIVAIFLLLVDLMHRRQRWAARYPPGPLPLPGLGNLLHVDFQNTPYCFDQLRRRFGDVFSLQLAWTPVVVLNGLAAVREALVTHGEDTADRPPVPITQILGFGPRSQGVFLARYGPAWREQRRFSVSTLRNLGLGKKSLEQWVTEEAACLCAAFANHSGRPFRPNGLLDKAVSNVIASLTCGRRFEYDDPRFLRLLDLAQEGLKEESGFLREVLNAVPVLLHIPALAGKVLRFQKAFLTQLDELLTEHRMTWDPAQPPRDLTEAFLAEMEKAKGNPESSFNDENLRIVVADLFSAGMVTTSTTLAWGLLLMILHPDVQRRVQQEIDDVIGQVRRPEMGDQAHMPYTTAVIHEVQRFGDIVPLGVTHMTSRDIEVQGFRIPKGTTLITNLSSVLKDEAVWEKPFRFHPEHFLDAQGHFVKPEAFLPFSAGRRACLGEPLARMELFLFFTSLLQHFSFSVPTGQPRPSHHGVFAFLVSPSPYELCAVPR
Chain of Muscarinic acetylcholine receptor M3 (P20309 whole entry): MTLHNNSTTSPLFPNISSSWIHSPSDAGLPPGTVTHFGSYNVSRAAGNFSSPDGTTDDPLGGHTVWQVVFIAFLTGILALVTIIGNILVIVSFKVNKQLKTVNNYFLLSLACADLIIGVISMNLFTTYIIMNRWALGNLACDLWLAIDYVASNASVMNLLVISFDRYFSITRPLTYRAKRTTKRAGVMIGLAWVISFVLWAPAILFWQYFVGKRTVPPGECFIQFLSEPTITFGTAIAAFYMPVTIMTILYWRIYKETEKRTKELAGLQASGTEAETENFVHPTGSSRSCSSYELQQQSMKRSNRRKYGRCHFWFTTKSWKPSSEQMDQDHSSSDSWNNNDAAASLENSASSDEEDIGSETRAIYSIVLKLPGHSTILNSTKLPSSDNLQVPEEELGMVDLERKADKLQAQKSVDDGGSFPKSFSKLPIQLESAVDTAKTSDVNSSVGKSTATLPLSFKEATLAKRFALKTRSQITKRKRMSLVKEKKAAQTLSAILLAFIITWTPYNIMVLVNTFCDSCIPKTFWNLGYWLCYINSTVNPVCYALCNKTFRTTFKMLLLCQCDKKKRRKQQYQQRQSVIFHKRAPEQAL
Chain of 5-hydroxytryptamine receptor 5A (P47898 whole entry): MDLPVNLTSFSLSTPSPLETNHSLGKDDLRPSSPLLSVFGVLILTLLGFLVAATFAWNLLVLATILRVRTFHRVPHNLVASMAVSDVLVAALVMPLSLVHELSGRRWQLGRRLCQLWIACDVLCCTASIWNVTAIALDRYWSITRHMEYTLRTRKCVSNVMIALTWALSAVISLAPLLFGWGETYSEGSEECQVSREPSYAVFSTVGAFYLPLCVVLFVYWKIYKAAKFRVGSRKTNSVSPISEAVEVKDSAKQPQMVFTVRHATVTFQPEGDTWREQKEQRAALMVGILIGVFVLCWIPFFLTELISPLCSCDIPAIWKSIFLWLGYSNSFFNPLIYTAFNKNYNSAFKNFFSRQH

Ki [1] [nM]	Ki [2] [nM]	logD [3]	microsomal CLint at 0.5 µM [4] [µL/min/mg]	solubility [5] [µg/mL]	SMILES	further results
190	950	4.6	48		CCOC(=O)N1C2C=C(CN3CCC(NC(=O)Nc4cc(F)cc(C(F)(F)F)c4)CC3)CC1CC2 (stereo not given)	
20	80	3.4	9		O=C(Nc1cc(F)cc(C(F)(F)F)c1)NC1CCN(CC2=CC3CCC(C2)N3C(=O)C2CC2)CC1 (stereo not given)	
60		4.2	80	45 (≈ 83.9 µM)	CC(C)(C)C(=O)N1CCC(CN2CCC(NC(=O)Nc3cc(C(F)(F)F)cc(C(F)(F)F)c3)CC2)CC1	fraction unbound (Homo sapiens): 0.01
18	100	4.2	60		CC(C)(C)C(=O)N1C2C=C(CN3CCC(NC(=O)Nc4cc(F)cc(C(F)(F)F)c4)CC3)CC1CC2 (stereo not given)	
3	6	2.7	50		CC(=O)N1C2C=C(CN3CCC(NC(=O)Nc4cc(F)cc(OC(C)C)c4)CC3)CC1CCC2 (stereo not given)	
280		2.8	10		CC(=O)c1cccc(NC(=O)NC2CCN(CC3=CC4CCCC(C3)N4C(C)=O)CC2)c1 (stereo not given)	
120	650	2.8			CC(=O)N1C2CCC1CC(CN1CCC(NC(=O)Nc3cc(F)cc(C(F)(F)F)c3)CC1)C2 (mixture of isomers)	
11	33	2.5	22		CC(=O)N1C2C=C(CN3CCC(NC(=O)Nc4cccc(OC(C)C)c4)CC3)CC1CCC2 (stereo not given)	
180		3.1	4.5	850 (≈ 1720 µM)	CC(=O)N1CCC(CN2CCC(NC(=O)Nc3cc(C(F)(F)F)cc(C(F)(F)F)c3)CC2)CC1	
10	57	4.5	74		CC(C)(C)C(=O)N1C2C=C(CN3CCC(NC(=O)Nc4cc(F)cc(C(F)(F)F)c4)CC3)CC1CCC2 (stereo not given)	
			72	0.1 (≈ 0.255 µM)	O=C(Nc1ccc2ccccc2c1)NC1CCN(C/C2=C/CCCCCC2)CC1	fraction unbound (Homo sapiens): < 0.001; bioavailability [6]: 1%
1100		2.8	3.5	1360 (≈ 2710 µM)	O=C(Nc1cc(C(F)(F)F)cc(C(F)(F)F)c1)NC1CCN(CCC2CCS(=O)(=O)C2)CC1 (stereo not given)	bioavailability [6]: 52%; half-life [7]: 5.5 h
9	38	3.4	9		CC(=O)N1C2C=C(CN3CCC(NC(=O)Nc4cc(F)cc(C(F)(F)F)c4)CC3)CC1CCC2 (stereo not given)	Activity (Mus musculus [8]): Active; Kb (Mus musculus [9]): 186 nM
26	400	5.1	82	< 1	CC1(C)[C@H]2CC=C(CN3CCC(NC(=O)Nc4cc(C(F)(F)F)cc(C(F)(F)F)c4)CC3)[C@@H]1C2	fraction unbound (Homo sapiens): 0.001; Ki (Cytochrome P450 2D6): 5000 nM
27	120	3	11		CC(=O)N1C2C=C(CN3CCC(NC(=O)Nc4cc(F)cc(C(F)(F)F)c4)CC3)CC1CC2 (stereo not given)	
28	180	3.9	58		CC(C)C(=O)N1C2C=C(CN3CCC(NC(=O)Nc4cc(F)cc(C(F)(F)F)c4)CC3)CC1CC2 (stereo not given)	

SMILES	Ki [1] [nM]	Ki [2] [nM]	logD [3]	microsomal CLint at 0.5 µM [4] [µL/min/mg]	solubility [5] [µg/mL]	further results
CC(=O)N1C2C=C(CN3C4CCC3CC(NC(=O)Nc3cc(F)cc(C(F)(F)F)c3)C4)CC1CCC2 (stereo not given)	7	6	3.1	7	40 (≈ 78.7 µM)	Ki [10]: 280 nM; Activity (Mus musculus [11]): Active; Ki [12]: 280 nM; Ki [13]: 230 nM; bioavailability [6]: 70%; Ki (Cytochrome P450 2D6): 15000 nM; Ki [14]: 3000 nM; Kb (Mus musculus [9]): 95.5 nM; Ki [15]: 1200 nM; Ki [16]: 570 nM
